These results are taken from ChEMBL document CHEMBL1156277, “Discovery of N-methyl-4-(4-methoxyanilino)quinazolines as potent apoptosis inducers. Structure-activity relationship of the quinazoline ring” (Bioorg Med Chem Lett, 2010).

As a reminder, the EC50 is the concentration at which the effect is half-maximal. The IC50 is the midpoint of a concentration-inhibition curve.

For data set [1], the system named is NCI-H1299. In words: Induction of apoptosis in human H1299 cells assessed as caspase activation. Type of data set: functional, cell-based. In outline:
(§1)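 Cell- and caspase-based HTS assay in human breast cancer T47D and human non-small cell lung cancer H1299 cells. Caspase-3 activation was read with fluorescent caspase-3 substrates and reported as EC50. Data are the mean of three or more experiments ± SEM.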

In data set [2] the test system is T47D. The data set can be described thus: Induction of apoptosis in human T47D cells assessed as caspase activation. Type of data set: functional, cell-based. The method, boiled down: as §1
Data set [3] relates to T47D. The data set can be described thus: Selectivity ratio EC50 for human H1299 cells over EC50 for human T47D cells. The format is functional.
The nature of data set [4]: Inhibition of tubulin polymerization.
Data set [5] can be described thus: Ratio of AUC in brain to plasma in mouse at 2.5 mg/kg, iv. Set-up: dose 2.5 mg/kg, route intravenous. The format is ADME, organism-based. As to conditions: brain and plasma, read-out: Ratio AUC. The method, boiled down: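 Mice got a single intravenous dose. Compound levels in plasma from blood samples and in homogenized whole brain were determined by LC–MS/MS. Brain/plasma ratio was calculated from the areas under the concentration–time curves.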

In the case of `COc1ccc(N(C)c2nc(C)nc3ccc(NC(C)=O)cc23)cc1`, the values for the concentration giving a half-maximal response (EC50) in data set [1] and in data set [2] were 1400 nM and 960 nM, respectively. Further, the Selectivity ratio in data set [3] was 1.5.
Regarding `COc1ccc(N(C)c2nc(C)nc3cc(N)ccc23)cc1`, in data set [4], half-maximal inhibition (IC50) was put at 2000 nM. In addition, the half-maximal effective concentration (EC50) in data set [1] turned out to be 570 nM; in data set [2], 780 nM. Besides, the Selectivity ratio in data set [3] stood at 0.73.
`COc1ccc(N(C)c2nc(C)nc3cc(N=[N+]=[N-])ccc23)cc1`: the EC50 in data set [1] is 130 nM; in data set [2] it was 110 nM. The Selectivity ratio in data set [3] was 1.2.
Take `COc1ccc(N(C)c2nc(C)nc3ncccc23)cc1`: the EC50 in data set [1] is 21 nM; in data set [2] it was 15 nM. For the same molecule, the Selectivity ratio in data set [3] turned out to be 1.4. For the same molecule, the Kp in data set [5] was 1.8.
Take `COc1ccc(N(C)c2nc(C)nc3ccc([N+](=O)[O-])cc23)cc1`: the EC50 in data set [1] is 130 nM; in data set [2], 400 nM. In addition, in data set [3], the Selectivity ratio was found to be 0.33.
Taken in the same sequence, the figures for `COc1ccc(N(C)c2nc(C)nc3cc([N+](=O)[O-])ccc23)cc1` were more than 10000 nM, more than 10000 nM and 2.
Turning to `COc1ccc(N(C)c2nccc3ccccc23)cc1`, the half-maximal inhibitory concentration (IC50) in data set [4] came out at 400 nM. The EC50 in data set [1] was determined as 960 nM; in data set [2], 600 nM. The Selectivity ratio in data set [3] worked out at 2.
In the case of `COc1ccc(N(C)c2ccnc3ccccc23)cc1`, the EC50 in data set [1] came out at 26 nM; in data set [2], 21 nM. Further, the Selectivity ratio in data set [3] came to 2. The Kp in data set [5] is 9.2.
Turning to `COc1ccc(N(C)c2nnnc3ccccc23)cc1`, the EC50 in data set [1] amounted to 45 nM; in data set [2], 17 nM. Also, in data set [3], the Selectivity ratio is 2.
With `COc1ccc(N(C)c2nc(C)nc3nccnc23)cc1`, the EC50 in data set [1] came to 36 nM; in data set [2], 29 nM. Also, the Selectivity ratio in data set [3] came to 1.2. The Kp in data set [5] is 2.1.
For the molecule `COc1ccc(N(C)c2nc(C)nc3cccc(OC)c23)cc1`, in data set [4], the half-maximal inhibitory concentration (IC50) was 400 nM. Also, the values for the EC50 in data set [1] and in data set [2] were 8 nM and 4 nM, respectively. In addition, the Selectivity ratio in data set [3] came out at 2.
In the case of `COc1ccc(N(C)c2nc(C)nc3ccc(N)cc23)cc1`, the figures for the concentration giving a half-maximal response (EC50) in data set [1] and in data set [2] were 14 nM and 8 nM, respectively. The Selectivity ratio in data set [3] was determined as 2. Further, the Kp in data set [5] worked out at 3.6.
`COc1ccc(N(C)c2nc(C)nc3ccc(N(C)C)cc23)cc1`: the 50% effective concentration (EC50) in data set [1] was found to be 1400 nM; in data set [2] it was 450 nM. The Selectivity ratio in data set [3] turned out to be 3.1.
Molecule `COc1ccc(N(C)c2nc(C)nc3ccccc23)cc1` [VERUBULIN] had a concentration for half-maximal inhibition (IC50) in data set [4] of 2000 nM. In data set [1], the EC50 came to 7 nM.
